Data as given in ChEMBL document CHEMBL1944596, “7,8-dichloro-1-oxo-β-carbolines as a versatile scaffold for the development of potent and selective kinase inhibitors with unusual binding modes” (J Med Chem, 2012).
Calls of active or inactive are those of the source. No cut-off for these calls is given here.

What was measured:
[1] = target: Protein kinase C alpha type (Homo sapiens, UniProt P17252); assay: Inhibition of PKCalpha using ATP as substrate
[2] = target: MAP kinase-activated protein kinase 5 (Homo sapiens, UniProt Q8IW41); assay: Inhibition of MK5 using ATP as substrate
Chain of MAP kinase-activated protein kinase 5 (Q8IW41 whole entry): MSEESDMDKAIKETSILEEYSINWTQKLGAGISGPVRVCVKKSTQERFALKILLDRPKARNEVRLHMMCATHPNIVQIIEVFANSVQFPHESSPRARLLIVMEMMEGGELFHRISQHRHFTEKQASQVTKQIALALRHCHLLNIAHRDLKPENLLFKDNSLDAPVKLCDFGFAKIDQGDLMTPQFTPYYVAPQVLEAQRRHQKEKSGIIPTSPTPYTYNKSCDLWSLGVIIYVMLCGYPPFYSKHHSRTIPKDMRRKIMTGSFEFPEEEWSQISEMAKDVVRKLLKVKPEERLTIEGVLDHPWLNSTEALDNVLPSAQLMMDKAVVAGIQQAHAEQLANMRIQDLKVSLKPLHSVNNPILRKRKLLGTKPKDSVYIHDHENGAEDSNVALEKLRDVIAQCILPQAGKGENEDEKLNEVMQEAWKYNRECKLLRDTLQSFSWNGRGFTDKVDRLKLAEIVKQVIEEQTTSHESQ

[3] = system: MV4-11; assay: Inhibition of PIM-mediated 4E-BP1 phosphorylation in human MV4-11 cells after 180 mins by Western blot analysis; assay type: cell-based
Summary of the method: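 MV4;11 cells at 5 × 10^5/mL in RPMI 1640 with 10% FCS, 37 °C, 5% CO2, treated at 0–10 μM for varied times. Lysed on ice in Triton X-100 buffer with NaF, Na3VO4 and protease inhibitors. 50 μg protein run on 15% SDS–PAGE and blotted for phospho-4E-BP1 with HRP chemiluminescence. Reprobed for total 4E-BP1 and β-actin as loading controls.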

[4] = target: Receptor-type tyrosine-protein kinase FLT3 (Homo sapiens) (UniProt P36888); assay: Inhibition of FLT3 using ATP as substrate
Chain of Receptor-type tyrosine-protein kinase FLT3 (Homo sapiens) (P36888 whole entry): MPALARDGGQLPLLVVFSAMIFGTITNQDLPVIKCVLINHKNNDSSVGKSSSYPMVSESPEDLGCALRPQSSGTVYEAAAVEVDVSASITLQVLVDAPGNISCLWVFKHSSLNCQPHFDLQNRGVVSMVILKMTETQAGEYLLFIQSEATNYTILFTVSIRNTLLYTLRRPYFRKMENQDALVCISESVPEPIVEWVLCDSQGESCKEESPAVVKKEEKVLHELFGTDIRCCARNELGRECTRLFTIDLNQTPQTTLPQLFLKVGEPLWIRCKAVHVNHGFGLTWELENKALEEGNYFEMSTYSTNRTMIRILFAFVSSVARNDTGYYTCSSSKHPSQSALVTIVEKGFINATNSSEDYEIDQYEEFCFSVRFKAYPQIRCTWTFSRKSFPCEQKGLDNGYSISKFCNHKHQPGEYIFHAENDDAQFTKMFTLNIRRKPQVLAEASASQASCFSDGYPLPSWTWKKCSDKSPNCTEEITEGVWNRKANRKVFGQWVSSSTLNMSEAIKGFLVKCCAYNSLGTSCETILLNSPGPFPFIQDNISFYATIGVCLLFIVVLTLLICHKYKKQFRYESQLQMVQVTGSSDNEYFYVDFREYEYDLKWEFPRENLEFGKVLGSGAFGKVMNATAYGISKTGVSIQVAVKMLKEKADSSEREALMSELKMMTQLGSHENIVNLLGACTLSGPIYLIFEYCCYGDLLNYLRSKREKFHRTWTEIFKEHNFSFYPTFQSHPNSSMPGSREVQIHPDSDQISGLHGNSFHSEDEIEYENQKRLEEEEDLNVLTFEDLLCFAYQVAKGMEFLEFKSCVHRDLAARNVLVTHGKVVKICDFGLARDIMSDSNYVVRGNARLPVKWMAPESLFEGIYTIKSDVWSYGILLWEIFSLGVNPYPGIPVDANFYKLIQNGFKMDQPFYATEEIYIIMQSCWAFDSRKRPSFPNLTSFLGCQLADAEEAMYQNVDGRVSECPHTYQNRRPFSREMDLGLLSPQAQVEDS

inhibition [4] | Compound | IC50 [1] [µM] | IC50 [2] [µM] | inhibition [3]
– | Cn1c2c(c3ccc(Cl)c(Cl)c31)C(C#N)C1(CCNCC1)NC2=O (racemic) | 2.2 | 1.7 | Dose-dependent effect
inactive | CN1CCC2(CC1)NC(=O)c1c(c3ccc(Cl)c(Cl)c3n1C)C2C#N (racemic) | – | – | –
